Cardio protect: protects H9c2 cardiomyocytes from peroxide injury | AID 588492 | H2O2 injury protection, ATPLite, 2 h | protection from H2O2 cell death, % at 20 µM | 0.63% of 360,000 active;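 active = compounds giving at least 50% protection of heart cells from peroxide-induced death in the single-dose screen, raw or plate-pattern-corrected value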;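 note: 0% = DMSO wells with peroxide and 100% = DMSO wells without peroxide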
CRFBP-R2 agonist: agonists of human CRF-binding protein/CRF-R2 receptor complex. AID 588473. HEK293 CRF-R2/CRF-BP, calcium dye fluorescence (FLIPR); percent of saturating CRF peptide response. activation, % at 13.2 µM. 0.46% of 350,000 active;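 active = activation of at least 50%, plus an integration ratio under a set limit after plate pattern correction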;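 note: plate controls were neutral control wells without compound for no effect and CRF at EC100 for full effect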
hiPSC survival: enhancers of human iPSC single-cell survival | survival enhancement, % at 20 µM | 0.044% of 360,000 active | hiPSC single-cell survival, ATPlite luminescence; 100% = ROCK inhibitor wells, 0% = DMSO; in the data active = survival enhancement above about 18%;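 note: cells exposed to compounds for 16 hours before the ATP read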
MIN6 prolif: inducers of beta-cell replication in MIN6 cells | MIN6 cells proliferation, ATPlite luminescence, 48 h; cells starved in 0.2% serum; 100% = growth in 10% serum | proliferation, % at 10 µM | 0.29% of 330,000 active;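 active = compounds whose signal lies at least 3.5 SD above the mean of all wells on their plate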;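 note: 0% = DMSO-treated cells in low-serum medium and 100% = 10% serum control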
CRFBP-R2 block: CRF-BP/CRF-R2 complex antagonism; HEK293 CRF-R2/CRF-BP, CRF-induced calcium fluorescence; inhibition, % at 11.8 µM; 0.59% of 350,000 active; AID 588475;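 active = inhibition of the ligand-induced calcium signal above about 50% at the single tested concentration, limit read from the data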
UCH37 inh: human UCH37 deubiquitinating enzyme inhibition; Q9Y5K5; purified proteasome/UCH37, Ub-AMC cleavage fluorescence; inhibition, % (concentration not given with the values); 0.33% of 330,000 active;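 active = mean inhibition over replicate wells above about 20%, limit read from the data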;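 note: 0% = compound-free wells with enzyme and 100% = wells lacking proteasome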
Target sequence (Q9Y5K5 whole entry, looked up): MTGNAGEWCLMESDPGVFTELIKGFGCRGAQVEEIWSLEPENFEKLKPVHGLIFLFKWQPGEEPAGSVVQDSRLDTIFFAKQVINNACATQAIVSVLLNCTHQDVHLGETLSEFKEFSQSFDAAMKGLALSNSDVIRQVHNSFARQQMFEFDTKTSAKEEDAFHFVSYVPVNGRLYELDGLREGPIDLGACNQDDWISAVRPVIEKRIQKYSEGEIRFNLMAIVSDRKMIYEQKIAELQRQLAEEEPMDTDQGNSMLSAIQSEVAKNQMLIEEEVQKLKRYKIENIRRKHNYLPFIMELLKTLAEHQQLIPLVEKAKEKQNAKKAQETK
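Schedule: 30 min plus 25 min, room temperature / Material: human UCH37 within purified proteasomes / Technique: AMC fluorescence intensity at 355/460 nm / Buffer or medium: pH 7.4 Tris-HCl (50 mM) with ovalbumin, ATP-MgCl2, DTT / Controls: wells without proteasome as full block, compound-free enzyme plus substrate as uninhibited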
The depositor's hits bear a star. Compounds with a hit are over-represented: about 2.1% of the library has one in this group of screens.

`COc1ccc(-c2oc3ccc(-c4cc(OC)c(OC)c(OC)c4)cc3c2-c2ccc(OC)cc2)cc1` gave CRFBP-R2 agonist -0.6, MIN6 prolif -3.3, CRFBP-R2 block 5.7 and UCH37 inh -43.5.
For Cc1cc(SCC(=O)N/N=C/c2ccc(O)c(O)c2)c(C)cc1Br the results were Cardio protect 53.7*, CRFBP-R2 agonist -0.6, hiPSC survival 0.7, MIN6 prolif 0.9 and CRFBP-R2 block 0.4.
Cc1ccc(Cn2c(C)c(C(=O)NCc3cccs3)sc2=O)cc1 was read as Cardio protect -0.6 and hiPSC survival -2.3.
`COc1cccc(-c2nn3c(-c4cc(C)[nH]n4)nnc3s2)c1` gave Cardio protect 10.6, CRFBP-R2 agonist 0.3, hiPSC survival -1.2, MIN6 prolif -0.6, CRFBP-R2 block 1.6 and UCH37 inh 1.1.
For C[C@H](CO)N1C[C@H](C)[C@@H](CN(C)S(=O)(=O)c2ccccc2)Oc2ccc(NC(=O)Nc3ccccc3)cc2C1=O the results were Cardio protect 75.6*, CRFBP-R2 agonist -0.1, hiPSC survival -0.5, MIN6 prolif 3.1, CRFBP-R2 block 22.9 and UCH37 inh 2.2.
Screening CC(CCc1ccccc1)=NNC(=O)CC(=O)NCCc1ccccc1 returned UCH37 inh -0.2.
O=C(CSc1nc(-c2ccco2)cc(C(F)(F)F)n1)NCCCN1CCOCC1 was read as Cardio protect -1.6, CRFBP-R2 agonist -1.3, hiPSC survival 0.3, MIN6 prolif -1.0, CRFBP-R2 block 50.7* and UCH37 inh -1.6.
`O=C(CCc1nc2ccccc2c(=O)[nH]1)N1CCN(c2ccc(F)cc2)CC1` gave Cardio protect 71.5*, CRFBP-R2 agonist 1.5, hiPSC survival 0.4, MIN6 prolif -2.7, CRFBP-R2 block 8.7 and UCH37 inh 0.9.
`CC1(C)CC[C@]2(C(=O)O)CC[C@]3(C)C(=CC[C@@H]4[C@@]5(C)CC[C@H](O[C@@H]6O[C@H](C(=O)O)[C@@H](O)[C@H](O[C@@H]7OC[C@H](O)[C@H](O)[C@H]7O)[C@H]6O)C(C)(C)[C@@H]5CC[C@]43C)[C@@H]2C1` gave Cardio protect -10.7, CRFBP-R2 agonist 255.9*, hiPSC survival 1.7, MIN6 prolif -5.7 and CRFBP-R2 block -226.8.
Screening COc1ccc(F)cc1S(=O)(=O)NCC(=O)NCc1cc(=O)n(C)c(=O)n1C returned Cardio protect 2.5, CRFBP-R2 agonist 0.1, hiPSC survival 0.4, MIN6 prolif -4.0, CRFBP-R2 block 76.5* and UCH37 inh 4.2.
For O=C1COc2ccc(-c3n[nH]c(=O)c4ccccc34)cc2N1 the results were Cardio protect 58.8*, CRFBP-R2 agonist 0.4, hiPSC survival 2.0, MIN6 prolif 1.0, CRFBP-R2 block 17.1 and UCH37 inh 5.6.
`CCC(=O)N(C)/C=C1\Sc2ccccc2C1=O` gave Cardio protect 2.0, CRFBP-R2 agonist -0.8, hiPSC survival 0.2, MIN6 prolif -1.2, CRFBP-R2 block 5.1 and UCH37 inh 4.0.
For Cc1ccc(S(=O)(=O)NCC(=O)N(CC(=O)NCc2ccco2)Cc2ccccc2)cc1 the results were Cardio protect 2.5, CRFBP-R2 agonist 55.1*, hiPSC survival -0.3, MIN6 prolif -0.5, CRFBP-R2 block -56.0 and UCH37 inh 2.0.
For CCC1SC(=NN=Cc2ccco2)N(Cc2ccc(F)cc2)C1=O (stereo not drawn) the results were UCH37 inh 2.6.
Screening Cc1ccccc1NC(=S)C1=C(O)c2sccc2N(C)S1(=O)=O returned Cardio protect 2.3, CRFBP-R2 agonist -0.8, hiPSC survival -2.0, MIN6 prolif -3.8, CRFBP-R2 block 12.4 and UCH37 inh 23.4*.
For Cc1ccc(C(C)C)c(OCC(=O)Nc2ccccc2N2CCN(C)CC2)c1 the results were Cardio protect 34.4, CRFBP-R2 agonist -1.4, hiPSC survival 1.8, MIN6 prolif -4.2, CRFBP-R2 block -7.7 and UCH37 inh 0.8.
Screening COc1cc(SC)ccc1C(=O)Nc1ccc(Br)cn1 returned Cardio protect -18.3, CRFBP-R2 agonist 3.2, hiPSC survival -0.8, MIN6 prolif -3.6, CRFBP-R2 block -2.8 and UCH37 inh 3.9.
`CCOC(=O)C=c1sc(=Cc2ccc(-c3ccccc3)cc2)c(=O)n1CC(=O)NCc1ccc2c(c1)OCO2` gave UCH37 inh -108.3.
Screening COc1ccc(Nc2ccccc2)c(C)c1 returned Cardio protect -1.7, CRFBP-R2 agonist 0.1, hiPSC survival -2.0, MIN6 prolif 1.4, CRFBP-R2 block 50.3* and UCH37 inh 1.4.
For COc1cc(C=N/N=C2/NC(=O)C(Cc3ccccc3)S2)ccc1O (stereo not drawn) the results were UCH37 inh 7.5.
`Cc1nn(-c2ccccc2)c(C)c1/C=N/NC(=O)c1cc(C(C)(C)C)[nH]n1` gave Cardio protect 54.2*, CRFBP-R2 agonist -0.9, hiPSC survival -0.9, MIN6 prolif 0.1 and CRFBP-R2 block 4.4.
For Cc1nnc(NCc2n[nH]c(=O)c3ccccc23)c2ccccc12 the results were Cardio protect -11.3, CRFBP-R2 agonist -0.1, hiPSC survival 1.1, MIN6 prolif -3.3, CRFBP-R2 block -16.3 and UCH37 inh 1.4.
For O=C(c1ccc(S(=O)(=O)Nc2ccccc2)cc1)N1CCCC(C(F)(F)F)C1 (stereo not drawn) the results were Cardio protect -1.5, CRFBP-R2 agonist 72.9*, hiPSC survival -0.4, MIN6 prolif -1.9, CRFBP-R2 block -65.3 and UCH37 inh 2.5.
For Cc1ccc(C2C(C(=O)c3cccs3)=C(O)C(=O)N2c2nnc(C)s2)cc1 (stereo not drawn) the results were Cardio protect 2.0, CRFBP-R2 agonist 134.3*, hiPSC survival -0.3, MIN6 prolif 0.9, CRFBP-R2 block -74.9 and UCH37 inh 11.3.
Screening Cc1ccc(NC(=O)C(C)OC(=O)Cn2[nH]c(=O)c3ccccc3c2=O)cc1 (stereo not drawn) returned Cardio protect 17.0, CRFBP-R2 agonist -0.8, hiPSC survival -0.4, MIN6 prolif -2.3, CRFBP-R2 block 3.5 and UCH37 inh 1.0.
O=C(c1ccco1)N1CCN(S(=O)(=O)N2CCOCC2)CC1 was read as Cardio protect -6.3, CRFBP-R2 agonist -0.2, hiPSC survival 1.2, MIN6 prolif 2.1, CRFBP-R2 block 26.4 and UCH37 inh 1.7.
Screening Cc1cc(OC(C)C(=O)NN=CCC(C)c2ccccc2)ccc1Cl (stereo not drawn) returned UCH37 inh 1.1.
O=C(c1cc2ccccn2n1)N1CCN(c2cccc(C(F)(F)F)c2)CC1 was read as Cardio protect -6.3, CRFBP-R2 agonist -11.1, hiPSC survival -0.1, MIN6 prolif -3.8, CRFBP-R2 block 6.8 and UCH37 inh 0.2.
For O=C(CC1SC(=Nc2ccccc2)N(CCCO)C1=O)Nc1ccc(Cl)cc1 (stereo not drawn) the results were Cardio protect 20.2, CRFBP-R2 agonist 2.9, hiPSC survival 5.8, MIN6 prolif -2.1, CRFBP-R2 block 0.2 and UCH37 inh 2.3.
Screening CC(=O)Nc1cccc(-c2cc(NC(C)=O)c3ncc(-c4cccc(C(C)=O)c4)n3c2)c1 returned Cardio protect 59.3* and hiPSC survival -1.7.
`Cc1cc(C)c2c(CC(=O)O)coc2c1` gave Cardio protect -5.9, CRFBP-R2 agonist -0.2, hiPSC survival 0.3, MIN6 prolif 2.0, CRFBP-R2 block -3.3 and UCH37 inh 29.2*.
`CC(C)Cn1c(N)c(C(=O)COC(=O)CCc2nc3ccccc3s2)c(=O)n(C)c1=O` gave Cardio protect -16.0, CRFBP-R2 agonist -2.3, hiPSC survival -0.4, MIN6 prolif -4.7, CRFBP-R2 block 6.1 and UCH37 inh 1.1.

Assay outcomes deposited in PubChem by several laboratories.
